ChEMBL document CHEMBL4325837, “Discovery of novel NO-releasing celastrol derivatives with Hsp90 inhibition and cytotoxic activities” (Eur J Med Chem, 2018)
The source made the active and inactive calls. The calls are words filed in the database; no cut-off is given here.

Columns and labels:
A549 [1] = test: Antiproliferative activity against human A549 cells after 48 hrs by MTT assay; assay type: functional, cell-based; conditions: A549, 48 h
In short: (§1)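 MTT assay. Cells were seeded at 5.0 × 10⁴ cells/ml in 100 μL per well and grown 24 h. They were then exposed to a range of concentrations for 48 h. MTT (5 mg/ml) was added for 4 h, the supernatant was removed and DMSO was added. OD was read at 570 nm. Assays were run in triplicate and IC50 is reported as mean ± SD, n = 3.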

MCF7 = test: Antiproliferative activity against human MCF7 cells after 48 hrs by MTT assay; assay type: functional, cell-based; conditions: MCF7, 48 h; in short: as §1
HOS = test: Antiproliferative activity against human HOS cells after 48 hrs by MTT assay; assay type: functional, cell-based; in short: as §1
HepG2 = test: Antiproliferative activity against human HepG2 cells after 48 hrs by MTT assay; assay type: functional, cell-based; conditions: HepG2, 48 h; in short: as §1
[2] = Drug metabolism in human A549 cells assessed as nitric oxide release at 4 uM measured up to 24 hrs; assay type: ADME, cell-based; conditions: a549, 24 h
In short: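 A549 cells were seeded at 5.0 × 10⁴ cells/ml in 100 μL wells and grown 24 h at 37 °C. Hybrids were added at 4 μM for varying times, with 24 h used for the full set. NO was measured with a Nitrate/Nitrite assay kit against a standard curve, reading OD at 550 nm. Values are the mean of three independent experiments.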

A549 [3] = test: Induction of apoptosis in human A549 cells assessed as chromatin condensation at 0.3 to 1.2 uM after 48 hrs by Hoechst 33342 staining based fluorescent microscopic method; assay type: functional, cell-based
In short: (§2)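 A549 cells (4 × 10⁵ per 6 cm dish) were grown 24 h, then treated for 48 h. Cells were washed twice with PBS, stained with Hoechst 33342 (10 µg/ml) for 5 min at room temperature in the dark, and examined by fluorescence microscopy for chromatin condensation and nuclear fragmentation.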

A549 [4] = test: Induction of apoptosis in human A549 cells assessed as viable cells at 1.2 uM after 48 hrs by Annexin V-FITC/propidium iodide staining-based flow cytometric analysis (reference value: 98.5%); assay type: functional; conditions: A549, 48 h, read-out: Activity
A549 [5] = test: Induction of apoptosis in human A549 cells assessed as early apoptotic cells at 1.2 uM after 48 hrs by Annexin V-FITC/propidium iodide staining-based flow cytometric analysis (reference value: 0.5%); assay type: functional
A549 [6] = test: Induction of apoptosis in human A549 cells assessed as late apoptotic cells at 1.2 uM after 48 hrs by Annexin V-FITC/propidium iodide staining-based flow cytometric analysis (reference value: 0.4%); assay type: functional
A549 [7] = test: Induction of apoptosis in human A549 cells assessed as necrotic cells at 1.2 uM after 48 hrs by Annexin V-FITC/propidium iodide staining-based flow cytometric analysis (reference value: 0.6%); assay type: functional
A549 [8] = test: Induction of apoptosis in human A549 cells assessed as viable cells at 0.3 uM after 48 hrs by Annexin V-FITC/propidium iodide staining-based flow cytometric analysis (reference value: 98.5%); assay type: functional; conditions: A549, 48 h, read-out: Activity
In short: (§3)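 A549 cells (4 × 10⁵ per 6 cm dish) were grown 24 h, then treated for 48 h. Cells were harvested, washed twice with cold PBS and resuspended in 250 μL binding buffer with 2.5 μL PI and 2.5 μL Annexin V-FITC. After 15 min at room temperature in the dark, they were analysed by flow cytometry for early and late apoptotic fractions.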

A549 [9] = test: Induction of apoptosis in human A549 cells assessed as early apoptotic cells at 0.3 uM after 48 hrs by Annexin V-FITC/propidium iodide staining-based flow cytometric analysis (reference value: 0.5%); assay type: functional; in short: as §3
A549 [10] = test: Induction of apoptosis in human A549 cells assessed as late apoptotic cells at 0.3 uM after 48 hrs by Annexin V-FITC/propidium iodide staining-based flow cytometric analysis (reference value: 0.4%); assay type: functional; in short: as §3
A549 [11] = test: Induction of apoptosis in human A549 cells assessed as necrotic cells at 0.3 uM after 48 hrs by Annexin V-FITC/propidium iodide staining-based flow cytometric analysis (reference value: 0.6%); assay type: functional; in short: as §3
A549 [12] = test: Induction of apoptosis in human A549 cells assessed as viable cells at 0.6 uM after 48 hrs by Annexin V-FITC/propidium iodide staining-based flow cytometric analysis (reference value: 98.5%); assay type: functional; conditions: A549, 48 h, read-out: Activity; in short: as §3
A549 [13] = test: Induction of apoptosis in human A549 cells assessed as early apoptotic cells at 0.6 uM after 48 hrs by Annexin V-FITC/propidium iodide staining-based flow cytometric analysis (reference value: 0.5%); assay type: functional; in short: as §3
A549 [14] = test: Induction of apoptosis in human A549 cells assessed as late apoptotic cells at 0.6 uM after 48 hrs by Annexin V-FITC/propidium iodide staining-based flow cytometric analysis (reference value: 0.4%); assay type: functional; in short: as §3
A549 [15] = test: Induction of apoptosis in human A549 cells assessed as necrotic cells at 0.6 uM after 48 hrs by Annexin V-FITC/propidium iodide staining-based flow cytometric analysis (reference value: 0.6%); assay type: functional; in short: as §3
A549 [16] = test: Induction of apoptosis in human A549 cells after 48 hrs by Annexin V-FITC/propidium iodide staining-based flow cytometric analysis; assay type: functional, cell-based; in short: as §3
A549 [17] = test: Induction of apoptosis in human A549 cells assessed as nuclear fragmentation at 0.3 to 1.2 uM after 48 hrs by Hoechst 33342 staining based fluorescent microscopic method; assay type: functional, cell-based; in short: as §2
A549 [18] = test: Cell cycle arrest in human A549 cells assessed as accumulation at G1 phase at 0.2 uM by after 24 hrs by RNase A/propidium iodide staining-based flow cytometric analysis (reference value: 46.97%); assay type: functional
A549 [19] = test: Cell cycle arrest in human A549 cells assessed as accumulation at S phase at 0.2 uM by after 24 hrs by RNase A/propidium iodide staining-based flow cytometric analysis (reference value: 28.11%); assay type: functional
A549 [20] = test: Cell cycle arrest in human A549 cells assessed as accumulation at G2 phase at 0.2 uM by after 24 hrs by RNase A/propidium iodide staining-based flow cytometric analysis (reference value: 24.84%); assay type: functional
A549 [21] = test: Cell cycle arrest in human A549 cells assessed as accumulation at G1 phase at 0.4 uM by after 24 hrs by RNase A/propidium iodide staining-based flow cytometric analysis (reference value: 46.97%); assay type: functional
A549 [22] = test: Cell cycle arrest in human A549 cells assessed as accumulation at S phase at 0.4 uM by after 24 hrs by RNase A/propidium iodide staining-based flow cytometric analysis (reference value: 28.11%); assay type: functional
A549 [23] = test: Cell cycle arrest in human A549 cells assessed as accumulation at G2 phase at 0.4 uM by after 24 hrs by RNase A/propidium iodide staining-based flow cytometric analysis (reference value: 24.84%); assay type: functional
A549 [24] = test: Cell cycle arrest in human A549 cells assessed as accumulation at G1 phase at 0.8 uM by after 24 hrs by RNase A/propidium iodide staining-based flow cytometric analysis (reference value: 46.97%); assay type: functional
A549 [25] = test: Cell cycle arrest in human A549 cells assessed as accumulation at S phase at 0.8 uM by after 24 hrs by RNase A/propidium iodide staining-based flow cytometric analysis (reference value: 28.11%); assay type: functional
A549 [26] = test: Cell cycle arrest in human A549 cells assessed as accumulation at G2 phase at 0.8 uM by after 24 hrs by RNase A/propidium iodide staining-based flow cytometric analysis (reference value: 24.84%); assay type: functional
[27] = target: T1, Heat shock protein HSP90 (Homo sapiens) (UniProt P07900+P08238); test: Inhibition of HSP90 in human A549 cells assessed as decrease in CDK4 protein expression at 0.5 to 2.5 uM after 24 hrs by Western blot analysis; assay type: cell-based
In short: (§4)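 A549 cells (5 × 10⁵ per 6 cm dish) were grown 24 h, then treated for 24 h. Cells were lysed and the lysate spun at 10,000 g for 20 min at 4 °C. Protein was adjusted to 3 mg/ml by BCA and run on 10% SDS-PAGE. Blots were probed with monoclonal antibodies for Cdk4, Hsp90, p-Akt and Akt, with β-actin as internal control.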

[28] = target: T1, Heat shock protein HSP90 (Homo sapiens); test: Inhibition of HSP90 in human A549 cells assessed as decrease in Akt phosphorylation at 0.5 to 2.5 uM after 24 hrs by Western blot analysis; assay type: cell-based; in short: as §4
[29] = target: T1, Heat shock protein HSP90 (Homo sapiens); test: Inhibition of HSP90 in human A549 cells at 0.5 to 2.5 uM after 24 hrs by Western blot analysis; assay type: cell-based; in short: as §4

## CC1=C(O)C(=O)C=C2C1=CC=C1[C@@]2(C)CC[C@@]2(C)[C@@H]3C[C@](C)(C(=O)OCC(C)Oc4no[n+]([O-])c4S(=O)(=O)c4ccccc4)CC[C@]3(C)CC[C@]12C (stereo partly specified)
A549 [1]
  IC50: 2.07 µM
MCF7
  IC50: 2.02 µM
HOS
  IC50: 3.03 µM
HepG2
  IC50: 2.39 µM

## CC1=C(O)C(=O)C=C2C1=CC=C1[C@@]2(C)CC[C@@]2(C)[C@@H]3C[C@](C)(C(=O)NCCCOc4no[n+]([O-])c4S(=O)(=O)c4ccccc4)CC[C@]3(C)CC[C@]12C
A549 [1]
  IC50: 0.43 to 0.48 µM
MCF7
  IC50: 0.78 µM
HOS
  IC50: 0.51 µM
HepG2
  IC50: 1.41 µM
[2]
  Drug metabolism: Metabolite_Detected
A549 [3]
  Activity: Active
A549 [4]
  viability at 1.2 µM: 46.3%
A549 [5]
  Activity: 12.9%
A549 [6]
  Activity: 31%
A549 [7]
  Activity: 9.8%
A549 [8]
  viability at 0.3 µM: 88.8%
A549 [9]
  Activity: 3.1%
A549 [10]
  Activity: 6.4%
A549 [11]
  Activity: 1.7%
A549 [12]
  viability at 0.6 µM: 64.8%
A549 [13]
  Activity: 9.9%
A549 [14]
  Activity: 20%
A549 [15]
  Activity: 5.3%
A549 [16]
  Activity: Dose-dependent effect
A549 [17]
  Activity: Active
A549 [18]
  Activity: 52.05%
A549 [19]
  Activity: 27.71%
A549 [20]
  Activity: 21.12%
A549 [21]
  Activity: 56.36%
A549 [22]
  Activity: 25.12%
A549 [23]
  Activity: 18.38%
A549 [24]
  Activity: 61.12%
A549 [25]
  Activity: 25.48%
A549 [26]
  Activity: 16.59%
[27]
  inhibition: Active
[28]
  inhibition: Active
[29]
  inhibition: inactive

## CC1=C(O)C(=O)C=C2C1=CC=C1[C@@]2(C)CC[C@@]2(C)[C@@H]3C[C@](C)(C(=O)OCCOc4no[n+]([O-])c4S(=O)(=O)c4ccccc4)CC[C@]3(C)CC[C@]12C
A549 [1]
  IC50: 2.28 µM
MCF7
  IC50: 2.76 µM
HOS
  IC50: 1.69 µM
HepG2
  IC50: 4.75 µM
[2]
  Drug metabolism: Metabolite_Detected
